ChEMBL document CHEMBL4138220, “A fluorine scan of a tubulin polymerization inhibitor isocombretastatin A-4: Design, synthesis, molecular modelling, and biological evaluation” (Eur J Med Chem, 2018)
Calls of active or inactive are those of the source. No cut-off for these calls is given here.

Key:
HCT-116 [1] = assay: Antiproliferative activity against human HCT116 cells after 72 hrs by resazurin-based fluorescence assay; format: functional, cell-based; settings: HCT-116, 72 h
[2] = Inhibition of sheep brain tubulin polymerization assessed as reduction in rate of microtubule assembly by DAPI-fluorescence based assay; set-up: species or system Ovis aries
Method in brief: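 Sheep brain tubulin purified by two assembly–disassembly cycles, about 10 µM in buffer at pH 6.6 with MgCl2, EGTA and 1 mm GTP. Assembly followed continuously at 37 °C by DAPI fluorescence. IC50 is the concentration halving the maximum assembly rate versus no compound. Reference compounds run the same day. Average of three experiments.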

U-87 MG [3] = assay: Antiproliferative activity against human U87 cells after 72 hrs by resazurin-based fluorescence assay; format: functional, cell-based, U-87MG ATCC
Method in brief: (§1)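 CellTiter-Blue viability. Cells plated at 5 × 10^3 per well and cultured 24 h, then given compound in DMSO (under 0.1%) for 72 h. Resazurin added for 2 h, fluorescence read at ex 560/em 590 nm. […] Run in triplicate. U87-MG grown in DMEM (4.5 g/L glucose, 10% FCS, 1% glutamine). K562, K562R (doxorubicin-resistant), A549 and MCF7 grown in RPMI 1640 (10% FCS, 1% glutamine). All kept at 37 °C, 5% CO2.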

A549 [4] = assay: Antiproliferative activity against human A549 cells after 72 hrs by resazurin-based fluorescence assay; format: functional, cell-based; settings: A549, 72 h
[5] = Metabolic stability in human liver microsomes at 5 uM preincubated for 5 mins followed NADPH addition measured after 120 mins by UPLC-MS/MS analysis; format: ADME, microsome; settings: read-out: Stability
[6] = Metabolic stability in human liver microsomes at 5 uM after 120 mins in absence of NADPH by UPLC-MS/MS analysis; format: ADME, microsome; settings: read-out: Stability
[7] = Metabolic stability in human plasma at 5 uM after 120 mins by UPLC-MS/MS analysis; format: ADME, cell-free; settings: read-out: Stability
Method in brief: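 Compound at 5 µM in human plasma at 37°C, sampled from 0 to 120 min. Stopped with acetonitrile, centrifuged, supernatant dried under nitrogen and reconstituted in 0.2% formic acid water/methanol 75/25. Measured by UPLC-MS/MS as % remaining. Procaine was the positive control.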

K562 = assay: Antiproliferative activity against human K562 cells after 72 hrs by resazurin-based fluorescence assay; format: functional, cell-based; settings: K562, 72 h; method in brief: as §1
[8] = Intrinsic clearance in human liver microsomes at 5 uM preincubated for 5 mins followed by NADPH addition measured after 45 mins by UPLC-MS/MS analysis; format: ADME, microsome; settings: read-out: CLH
MCF7 = assay: Antiproliferative activity against human MCF7 cells after 72 hrs by resazurin-based fluorescence assay; format: functional, cell-based; settings: MCF7, 72 h; method in brief: as §1
K-562R = assay: Antiproliferative activity against human K562R cells after 72 hrs by resazurin-based fluorescence assay; format: functional, cell-based; method in brief: as §1
[9] = Increase in PGF2alpha-induced contractile response in isolated Wistar rat aorta rings at 10 uM after 10 mins; format: tissue-based
Method in brief: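 Rat aortic rings 2–3 mm in PSS at 37°C, 95% O₂/5% CO₂, pH 7.4, isometric tension at 2 g resting force. Rings were kept if K60 contraction was ≥1.5 g and ACh (10 µM) relaxation ≥15%. Compound (10 µM) or DMSO 0.1% was given for 10 min, then cumulative PGF2α 1 nM–30 µM. Hill fits gave pD2 and Emax as % of K60. N = 6.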

PBL [10] = assay: Cytotoxicity against human PBL cells assessed as reduction in cell viability after 72 hrs by MTS assay; format: cell-based
Method in brief: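 PBMCs from healthy donors were isolated on a Ficoll gradient and cultured overnight at 37°C in RPMI-1640 with 10% FCS. Non-adherent cells were set at 5 × 10⁵/mL with PHA 2.5 µg/mL (proliferating) or without it (quiescent). Serial dilutions 0.001–25 µM final (10 mM DMSO stocks) were applied for 72 h at 37°C, and viability was read by MTS.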

PBL [11] = assay: Cytotoxicity against human PBL cells assessed as reduction in cell proliferation after 72 hrs by MTS assay
[12] = Induction of basal contraction tone in isolated Wistar rat aorta rings at 10 uM after 10 mins in presence K60 solution (reference value: 0.2 +/- 0.2%); format: tissue-based
HCT-116 [13] = assay: Cell cycle arrest in human HCT116 cells assessed as accumulation at G2/M phase at 20 nM after 24 hrs by propidium iodide staining based flow cytometry; format: functional
Method in brief: (§2)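 Exponentially growing HCT116 (RPMI 1640) or U87-MG (DMEM, 4.5 g/L glucose) cells, each medium with 10% FCS and 1% glutamine, treated 24 h at 20 nM in DMSO, with a DMSO control. DNA content measured by propidium iodide staining and flow cytometry.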

Tubulin (Homo sapiens) [14] = target: T1, Tubulin (Homo sapiens) (UniProt P68371+Q9H4B7+P0DPH7+P68366+Q13509+Q71U36+P04350+Q3ZCM7+P07437+P68363+Q9BQE3+Q6PEY2+Q13885+Q9BVA1+Q9BUF5); assay: Inhibition of tubulin polymerization in human U87MG cells assessed as formation of disorganized microtubule network at 5 nM after 24 hrs by Hoechst-33258 staining based inverted microscopy; format: cell-based
Method in brief: (§3)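 U87-MG on chamber slides, 24 h with 5 or 10 nM, control 0.1% DMSO. Fixed in 2% paraformaldehyde, permeabilized with 0.25% Triton X-100, blocked with BSA/goat serum. Stained with mouse anti-β-tubulin overnight at 4°C, then Alexa 647 anti-mouse plus Hoechst 33258 for 2 h, then Alexa 488 phalloidin for F-actin. Imaged on an inverted microscope with a 60X oil objective.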

Tubulin (Homo sapiens) [15] = target: T1, Tubulin (Homo sapiens); assay: Inhibition of tubulin polymerization in human U87MG cells assessed as formation of disorganized actin network at 10 nM after 24 hrs by Hoechst-33258 staining based inverted microscopy; format: cell-based; method in brief: as §3
Tubulin (Homo sapiens) [16] = target: T1, Tubulin (Homo sapiens); assay: Inhibition of tubulin polymerization in human U87MG cells assessed as multinucleation at 10 nM after 24 hrs by Hoechst-33258 staining based inverted microscopy; format: cell-based; method in brief: as §3
U-87 MG [17] = assay: Cell cycle arrest in human U87MG cells assessed as accumulation at G2/M phase at 20 nM after 24 hrs by propidium iodide staining based flow cytometry; format: functional; settings: U-87MG ATCC; method in brief: as §2
A549 [18] = assay: Potency index, ratio of combretastatin A-4 IC50 to compound IC50 for antiproliferative activity against human A549 cells; format: functional
Tubulin (Homo sapiens) [19] = target: T1, Tubulin (Homo sapiens); assay: Inhibition of tubulin polymerization in human U87MG cells assessed as shrinkage of microtubule spindles at 10 nM after 24 hrs by Hoechst-33258 staining based inverted microscopy; format: cell-based; method in brief: as §3

## C=C(c1cc(OC)cc(OC)c1)c1ccc(OC(F)(F)F)c([N+](=O)[O-])c1
HCT-116 [1]
  IC50: > 10000 nM

## C=C(c1ccc(OC)c(OC(F)(F)F)c1)c1cc(OC)c(OC)c(OC)c1
HCT-116 [1]
  IC50: 1500 nM

## COc1cc(C(C)c2ccc(OC(F)(F)F)cc2)cc(OC)c1OC (stereo not given)
HCT-116 [1]
  IC50: > 10000 nM

## COc1cc(C(C)c2ccc(OC(F)(F)F)c(F)c2)cc(OC)c1OC (stereo not given)
HCT-116 [1]
  IC50: 5000 nM

## COc1ccc(C(=C(F)F)c2cc(OC)c(OC)c(OC)c2)cc1O
HCT-116 [1]
  IC50: 2 nM
[2]
  IC50: 2000 nM
U-87 MG [3]
  IC50: 0.3 nM
A549 [4]
  IC50: 2 nM
[5]
  remaining at 2 h, 5 µM: 5%
[6]
  remaining at 2 h, 5 µM: 20%
[7]
  remaining at 2 h, 5 µM: 100%
K562
  IC50: 2.2 nM
[8]
  microsomal CLint at 5 µM: 64 µL/min/mg
MCF7
  IC50: 0.6 nM
K-562R
  IC50: 0.2 nM

## C=C(c1ccc(OC(F)F)c(N)c1)c1cc(C)nc2ccccc12
HCT-116 [1]
  IC50: 20.2 nM

## C=C(c1ccc(OC(F)F)c(N)c1)c1cc(OC)c(OC)c(OC)c1
HCT-116 [1]
  IC50: 1 nM
[9]
  pD2: 5.87
[2]
  IC50: 400 nM
U-87 MG [3]
  IC50: 0.6 nM
PBL [10]
  IC50: > 10 µM
A549 [4]
  IC50: 2.2 nM
[5]
  remaining at 2 h, 5 µM: 3.3%
[6]
  remaining at 2 h, 5 µM: 9%
[7]
  remaining at 2 h, 5 µM: 100%
K562
  IC50: 4 nM
[8]
  microsomal CLint at 5 µM: 13.6 µL/min/mg
MCF7
  IC50: 2 nM
PBL [11]
  IC50: > 10 µM
K-562R
  IC50: 0.15 nM
[12]
  Activity: 2.2%

## C=C(c1ccc(OC)c(O)c1)c1cc(OC)c(OC)c(OC)c1
[2]
  IC50: 2000 nM
U-87 MG [3]
  IC50: 8 nM
A549 [4]
  IC50: 20 nM
MCF7
  IC50: 8 nM
K-562R
  IC50: 2.2 nM

## COc1cc(C(=C(F)F)c2ccc(OC(F)F)c(N)c2)cc(OC)c1OC
HCT-116 [1]
  IC50: 9.14 nM

## COc1ccc(/C=C\c2cc(OC)c(OC)c(OC)c2)cc1O [COMBRETASTATIN A4]
[9]
  pD2: 5.73
[2]
  IC50: 2100 nM
U-87 MG [3]
  IC50: 3 nM
PBL [10]
  IC50: > 10 µM
K562
  IC50: 6 nM
MCF7
  IC50: 8 nM
PBL [11]
  IC50: 0.1 to 0.5 µM
K-562R
  IC50: 23 nM
[12]
  Activity: 0.7%

## COc1ccc(C(c2cc(OC)c(OC)c(OC)c2)C(F)F)cc1O (stereo not given)
HCT-116 [1]
  IC50: 30 nM

## C=C(c1ccc(OC(F)(F)F)c(N)c1)c1cc(OC)c(OC)c(OC)c1
HCT-116 [1]
  IC50: 200 nM

## C=C(c1ccc(OC(F)(F)F)c(F)c1)c1cc(OC)c(OC)c(OC)c1
HCT-116 [1]
  IC50: 2000 nM

## C=C(c1ccc(OC)c(N)c1)c1cc(F)c(F)c(F)c1
HCT-116 [1]
  IC50: 100 nM

## C=C(c1ccc(OC(F)(F)F)cc1)c1c(OC)cc(OC)cc1OC
HCT-116 [1]
  IC50: > 10000 nM

## C=C(c1ccc(OC)c(F)c1)c1cc(OC)c(OC)c(OC)c1
HCT-116 [1]
  IC50: 7 nM
[2]
  IC50: 4000 nM
U-87 MG [3]
  IC50: 8 nM
A549 [4]
  IC50: 8 nM
K562
  IC50: 6 nM
MCF7
  IC50: 1 nM
K-562R
  IC50: 2 nM

## COc1ccc(C(=C(F)F)c2cc(OC)c(OC)c(OC)c2)cc1N
HCT-116 [1]
  IC50: 0.9 nM
[9]
  pD2: 5.94
HCT-116 [13]
  Activity: Active
[2]
  IC50: 2000 nM
U-87 MG [3]
  IC50: 0.2 nM
PBL [10]
  IC50: > 10 µM
Tubulin (Homo sapiens) [14]
  inhibition: Active
A549 [4]
  IC50: 2 nM
Tubulin (Homo sapiens) [15]
  inhibition: Active
[5]
  remaining at 2 h, 5 µM: 13.6%
[6]
  remaining at 2 h, 5 µM: < 5%
Tubulin (Homo sapiens) [16]
  inhibition: Active
[7]
  remaining at 2 h, 5 µM: 100%
K562
  IC50: 0.4 nM
[8]
  microsomal CLint at 5 µM: 43 µL/min/mg
MCF7
  IC50: 1.5 nM
U-87 MG [17]
  Activity: Active
A549 [18]
  Ratio IC50: 90
PBL [11]
  IC50: > 10 µM
K-562R
  IC50: 0.1 nM
Tubulin (Homo sapiens) [19]
  inhibition: Active
[12]
  Activity: 2.1%

## COc1ccc(C(C)c2cc(OC)c(OC)c(OC)c2)cc1OC(F)(F)F (stereo not given)
HCT-116 [1]
  IC50: > 10000 nM

## COc1cc(C(C)c2ccc(OC(F)F)c(N)c2)cc(OC)c1OC (stereo not given)
HCT-116 [1]
  IC50: 18 nM

## C=C(c1cc(OC)c(OC)c(OC)c1)c1ccc(OC(F)(F)F)c([N+](=O)[O-])c1
HCT-116 [1]
  IC50: 4000 nM

## COc1ccc(C(C)c2cc(OC)c(OC)c(OC)c2)cc1F (stereo not given)
HCT-116 [1]
  IC50: 85 nM

## C=C(c1ccc(OC(F)(F)F)cc1)c1cc(OC)cc(OC)c1
HCT-116 [1]
  IC50: > 10000 nM

## COc1cc(C(C)c2ccc(OC(F)(F)F)c(N)c2)cc(OC)c1OC (stereo not given)
HCT-116 [1]
  IC50: 3000 nM

## C=C(c1ccc(OC)c(N)c1)c1cc(OC)c(OC)c(OC)c1
HCT-116 [1]
  IC50: 2 nM
[9]
  pD2: 5.79
[2]
  IC50: 2200 nM
U-87 MG [3]
  IC50: 9 nM
A549 [4]
  IC50: 7 nM
[5]
  remaining at 2 h, 5 µM: 11.6%
[6]
  remaining at 2 h, 5 µM: 6%
[7]
  remaining at 2 h, 5 µM: 94%
K562
  IC50: 5 nM
[8]
  microsomal CLint at 5 µM: 46 µL/min/mg
MCF7
  IC50: 2.9 nM
K-562R
  IC50: 2 nM
[12]
  Activity: 1.6%

## C=C(c1ccc(OC(F)(F)F)cc1)c1cc(OC)c(OC)c(OC)c1
HCT-116 [1]
  IC50: 5000 nM
